Laboratory results from ChEMBL document CHEMBL1130349, “Synthesis and structure-activity relationships of a new model of arylpiperazines. 3.1 2-[omega-(4-arylpiperazin-1-yl)alkyl]perhydropyrrolo- [1,2-c]imidazoles and -perhydroimidazo[1,5-a]pyridines: study of the influence of the terminal amide fragment on 5-HT1A affinity/selectivity” (J Med Chem, 1997).

How the values were obtained:
[1] = target: T1, Alpha-1A adrenergic receptor (Rattus norvegicus, UniProt P43140); assay: Binding affinities against Alpha-1 adrenergic receptor (alpha1 adrenoceptor) using [3H]prazosin as radioligand in rat cerebral cortex membrane; type: cell membranes
T1 sequence (P43140 whole entry): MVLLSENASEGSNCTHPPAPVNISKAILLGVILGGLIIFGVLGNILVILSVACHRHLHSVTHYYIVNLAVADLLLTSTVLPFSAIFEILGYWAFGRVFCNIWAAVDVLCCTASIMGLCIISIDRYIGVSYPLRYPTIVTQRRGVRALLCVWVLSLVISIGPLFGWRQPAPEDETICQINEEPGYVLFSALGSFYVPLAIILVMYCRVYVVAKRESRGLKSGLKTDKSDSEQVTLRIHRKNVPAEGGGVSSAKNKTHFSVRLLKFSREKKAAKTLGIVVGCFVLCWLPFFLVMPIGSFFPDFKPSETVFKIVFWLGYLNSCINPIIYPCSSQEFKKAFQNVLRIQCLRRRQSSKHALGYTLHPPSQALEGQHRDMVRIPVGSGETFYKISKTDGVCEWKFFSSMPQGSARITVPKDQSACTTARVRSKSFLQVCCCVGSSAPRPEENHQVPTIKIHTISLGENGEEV
Outline: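 Radioligand binding run by a cited earlier method; values are means ± SEM of two to four experiments, each in triplicate.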

[2] = target: T2, 5-hydroxytryptamine receptor 1A (Rattus norvegicus, UniProt P19327); assay: Binding affinities against 5-hydroxytryptamine 1A receptor using [3H]8-OH-DPAT as radioligand in rat cerebral cortex membrane; type: cell membranes
T2 sequence (P19327 whole entry): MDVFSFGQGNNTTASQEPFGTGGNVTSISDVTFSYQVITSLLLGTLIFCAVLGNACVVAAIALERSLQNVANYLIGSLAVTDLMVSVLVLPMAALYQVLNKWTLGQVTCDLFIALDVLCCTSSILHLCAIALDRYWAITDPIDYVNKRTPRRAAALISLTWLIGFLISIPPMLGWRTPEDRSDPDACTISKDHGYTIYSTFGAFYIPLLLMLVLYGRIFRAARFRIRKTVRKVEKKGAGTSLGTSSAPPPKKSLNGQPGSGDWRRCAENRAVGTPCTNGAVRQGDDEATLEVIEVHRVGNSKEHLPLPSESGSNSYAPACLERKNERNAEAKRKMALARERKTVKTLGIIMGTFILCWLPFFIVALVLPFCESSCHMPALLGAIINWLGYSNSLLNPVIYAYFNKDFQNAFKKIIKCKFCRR
Outline: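 Rat cerebral cortex homogenised in ice-cold 50 mM Tris-HCl (pH 7.7), washed twice, preincubated 10 min at 37 °C. Membranes (~1 mg protein) incubated 15 min at 37 °C with 0.6 nM [3H]-8-OH-DPAT across several competitor concentrations. Nonspecific binding defined by 10 μM 5-HT. Two to four experiments, each in triplicate.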

[3] = Selectivity ratio of serotonin and alpha receptor; set-up: reference not given here

SMILES	Ki [1] [nM]	Ki ratio [3]	Ki [2] [nM]
Clc1cccc(N2CCN(CCCCN3CC4CCCN4C3)CC2)c1 (stereo not given)	64.9	2.3	28.1
COc1ccccc1N1CCN(CCCN2CC3CCCCN3C2)CC1 (stereo not given)	218	15.7	13.9
FC(F)(F)c1cccc(N2CCN(CCCCN3CC4CCCN4C3)CC2)c1 (stereo not given)	240	19.5	12.3
FC(F)(F)c1cccc(N2CCN(CCCCN3CC4CCCCN4C3)CC2)c1 (stereo not given)	115	7.5	15.3
COc1ccccc1N1CCN(CCCCN2CC3CCCN3C2)CC1 (stereo not given)	72.6	4.1	17.5
FC(F)(F)c1cccc(N2CCN(CCCN3CC4CCCCN4C3)CC2)c1 (stereo not given)	278	11.4	24.3
O=C1C2CCCCN2C(=O)N1CCCN1CCN(c2cccc(C(F)(F)F)c2)CC1 (stereo not given)	90.4	15.9	–
O=C1C2CCCCN2C(=O)N1CCCCN1CCN(c2cccc(C(F)(F)F)c2)CC1 (stereo not given)	72.4	7.3	–
FC(F)(F)c1cccc(N2CCN(CCCN3CC4CCCN4C3)CC2)c1 (stereo not given)	363	12.5	29.1
O=C1C2CCCN2C(=O)N1CCCN1CCN(c2cccc(C(F)(F)F)c2)CC1 (stereo not given)	109	28.7	–
COc1ccccc1N1CCN(CCCN2CC3CCCN3C2)CC1 (stereo not given)	323	26	12.2
Clc1cccc(N2CCN(CCCCN3CC4CCCCN4C3)CC2)c1 (stereo not given)	64.3	2.6	24.3

Continued by falling Ki [1], values first:

Ki [1] [nM]	Ki ratio [3]	SMILES	Ki [2] [nM]
64.9	27	O=C1C2CCCN2C(=O)N1CCCCN1CCN(c2cccc(C(F)(F)F)c2)CC1 (stereo not given)	–
45	8.8	COc1ccccc1N1CCN(CCCCN2CC3CCCCN3C2)CC1 (stereo not given)	5.1
12.1	1.7	O=C1C2CCCCN2C(=O)N1CCCCN1CCN(c2cccc(Cl)c2)CC1 (stereo not given)	–
9.9	2.4	COc1ccccc1N1CCN(CCCN2C(=O)C3CCCCN3C2=O)CC1 (stereo not given)	–
9.6	0.8	O=C1C2CCCN2C(=O)N1CCCCN1CCN(c2cccc(Cl)c2)CC1 (stereo not given)	–
8.6	1	COc1ccccc1N1CCN(CCCCN2C(=O)C3CCCCN3C2=O)CC1 (stereo not given)	–
8.3	1.5	COc1ccccc1N1CCN(CCCCN2C(=O)C3CCCN3C2=O)CC1 (stereo not given)	–
3.1	0.7	COc1ccccc1N1CCN(CCCN2C(=O)C3CCCN3C2=O)CC1 (stereo not given)	–
